Here are results for 13 compounds from PubChem BioAssay.

Test [1] can be described thus: hit retest on RPL19A-GFP reporter strain – cell-based, S. cerevisiae, flow cytometry, cherry picks, mother/daughter gates, confirmation (AID 2270;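 active means GFP response below 50% of the DMSO control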). Particulars: 3 h, at 10 µM, stronger effect = lower value, 100 = same GFP as DMSO wells. A general note: Flow cytometry measures light scatter and fluorescence of single cells or particles in a stream.
Test [2] can be described thus: yeast TOR pathway reporter LAP4-GFP change – cell-based, cherry picks, flow cytometry, mother/daughter gates, confirmation (AID 2271;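 active means GFP response above 150% of the DMSO control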;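 further: ratio of sample to DMSO plate mean so 100% equals DMSO level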). Particulars: S. cerevisiae LAP4-GFP strain, 3 h, at 10 µM, stronger effect = higher value, 100 means same as DMSO control. An outline of the steps:
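System: GFP-fusion yeast strain; Incubation: compound exposure 3 h at 30 °C, end-over-end rotation; Measured by: GFP by flow cytometry; Read-out: median GFP fluorescence as percent of plate-mean DMSO wells; Medium: synthetic complete (SC) yeast growth medium; Compound: single test-compound dose, 10 µM final; Benchmarks: DMSO-only negative wells, rapamycin 400 ng/mL positive wells.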

Test [3] is described as follows: TOR pathway reporter MEP2-GFP, retest of hits – S. cerevisiae, flow cytometry GFP, cherry picks, confirmation (AID 2272;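 active means GFP response above 150% of the DMSO control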;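 further: ratio of well signal to plate DMSO mean so 100% equals DMSO level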). The settings on record: S. cerevisiae MEP2-GFP strain, 3 h, at 10 µM, stronger effect = higher value.
Test [4] in a line: yeast AGP1-GFP fluorescence change, single-dose – cell-based, flow cytometry, S. cerevisiae, cherry picks, confirmation (AID 2273).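 Further: median GFP channel fluorescence over the whole cell population gate.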 Particulars: S. cerevisiae AGP1-GFP strain, 3 h, at 10 µM.
A short description of test [5]: TOR pathway CIT2 reporter hit retest – S. cerevisiae, GFP fusion, cherry picks, mother/daughter gates, confirmation (AID 2274). Particulars: S. cerevisiae CIT2-GFP strain, flow cytometry, 3 h, at 10 µM, stronger effect = higher value.
Setting [6] is: measured here: daughter cell gate.
Where [7] appears, read: measured here: mother cell gate.
The mark [8] stands for this setting: measured here: daughter cell gate response.
Setting [9] is: measured here: mother cell gate response.

Activity calls are given as the source filed them.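 How the source made its calls, unless noted: active means GFP response above 150% of the DMSO level; inconclusive means fewer than 70 events counted for a yeast strain; inactive means the rest.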

For `Cc1cc(NCCCN2CCOCC2)n2nc(C)c(-c3ccccc3)c2n1`, the GFP response vs DMSO in test [1] was 95.8% (inactive); in test [1] (setting [6]), 94.7%; in test [1] (setting [7]), 94.4%; in test [3], 99.3% (inactive). Further, the GFP response relative to DMSO is 100% (inactive) in test [2], 97.5% in test [2] (setting [8]) and 100% in test [2] (setting [9]). For the same compound, the GFP response, % of DMSO was 100% (inactive) in test [4], 101% (inactive) in test [5], 101% in test [5] (setting [6]) and 100% in test [5] (setting [7]).
For the compound `O=[N+]([O-])/C=C/c1c(OCc2ccccc2)ccc2ccccc12`, the GFP response vs DMSO is 102% (inactive) in test [1], 104% in test [1] (setting [6]), 101% in test [1] (setting [7]) and 98.8% (inactive) in test [3]. Moreover, the GFP response relative to DMSO was 112% (inactive) in test [2], 106% in test [2] (setting [8]) and 118% in test [2] (setting [9]). Besides, the GFP response, % of DMSO was 102% (inactive) in test [4], 99.7% (inactive) in test [5], 103% in test [5] (setting [6]) and 94.7% in test [5] (setting [7]).
Consider `Cc1ccc(NC(=O)c2ccc([N+](=O)[O-])o2)cc1C`, for which the GFP response vs DMSO in test [1] is 100% (inactive); in test [1] (setting [6]), 104%; in test [1] (setting [7]) it was 95.8%; in test [3], 110% (inactive). Further, the GFP response relative to DMSO in test [2] was 128% (inactive); in test [2] (setting [8]), 111%; in test [2] (setting [9]), 127%. Besides, the GFP response, % of DMSO in test [4] is 99.8% (inactive); in test [5], 100% (inactive); in test [5] (setting [6]) it was 105%; in test [5] (setting [7]) it was 96%.
As for `Cc1c(Br)cc(C(=O)O)c(C)c1C`, the GFP response vs DMSO in test [1] is 94.4% (inactive); in test [1] (setting [6]), 94.7%; in test [1] (setting [7]) it was 88%; in test [3] it was 94.7% (inactive). Further, the GFP response relative to DMSO in test [2] was 101% (inactive); in test [2] (setting [8]), 101%; in test [2] (setting [9]), 102%. The GFP response, % of DMSO is 97.1% (inactive) in test [4], 97.3% (inactive) in test [5], 95.6% in test [5] (setting [6]) and 99.3% in test [5] (setting [7]).
Take `CCOC(=O)c1sc(NC(=O)c2ccco2)nc1-c1ccccc1`: the GFP response vs DMSO in test [1] was 97.8% (inactive); in test [1] (setting [6]) it was 96.4%; in test [1] (setting [7]) it was 96.7%; in test [3], 103% (inactive). The values for the GFP response relative to DMSO in test [2], in test [2] (setting [8]) and in test [2] (setting [9]) were 96.5% (inactive), 94.4% and 98.4%, respectively. Further, the GFP response, % of DMSO in test [4] is 100% (inactive); in test [5], 98.6% (inactive); in test [5] (setting [6]), 97.6%; in test [5] (setting [7]) it was 99.3%.
On to `Cc1ccc(NC(=O)c2nc(S(=O)(=O)Cc3ccccc3)ncc2Cl)cc1`, for which the GFP response vs DMSO was 92% (inactive) in test [1], 92.5% in test [1] (setting [6]), 89.8% in test [1] (setting [7]) and 95.7% (inactive) in test [3]. The GFP response relative to DMSO in test [2] was 141% (inactive); in test [2] (setting [8]), 134%; in test [2] (setting [9]), 140%. For the same compound, the GFP response, % of DMSO is 100% (inactive) in test [4], 90% (inactive) in test [5], 89.9% in test [5] (setting [6]) and 85.8% in test [5] (setting [7]).
For `CCCCOC(=O)C1CCC[C@@H](C)N1` (stereo partly drawn), the GFP response vs DMSO in test [1] is 101% (inactive); in test [1] (setting [6]), 102%; in test [1] (setting [7]) it was 100%; in test [3] it was 103% (inactive). Besides, the figures for the GFP response relative to DMSO in test [2], in test [2] (setting [8]) and in test [2] (setting [9]) were 98.9% (inactive), 101% and 99.5%, respectively. Moreover, the GFP response, % of DMSO in test [4] is 102% (inactive); in test [5], 100% (inactive); in test [5] (setting [6]) it was 101%; in test [5] (setting [7]), 100%.
In the case of `CCOC(=O)CS(=O)(=O)c1nc(-c2ccccc2)cc(C(F)(F)F)n1`, the GFP response vs DMSO is 101% (inactive) in test [1], 105% in test [1] (setting [6]), 96.2% in test [1] (setting [7]) and 130% (inactive) in test [3]. For the same compound, the GFP response relative to DMSO in test [2] is 204% (active); in test [2] (setting [8]), 192%; in test [2] (setting [9]) it was 206%. Besides, the GFP response, % of DMSO was 110% (inactive) in test [4], 110% (inactive) in test [5], 110% in test [5] (setting [6]) and 101% in test [5] (setting [7]).
`Cc1cc(OCc2ccc(C(=O)NN=C3CCCC3)cc2)ccc1Cl`: the GFP response vs DMSO in test [1] is 103% (inactive); in test [1] (setting [6]), 98.7%; in test [1] (setting [7]), 96.1%; in test [3], 120% (inactive). In addition, the values for the GFP response relative to DMSO in test [2], in test [2] (setting [8]) and in test [2] (setting [9]) were 132% (inactive), 116% and 135%, respectively. The GFP response, % of DMSO was 101% (inactive) in test [4], 95.2% (inactive) in test [5], 91.5% in test [5] (setting [6]) and 89.1% in test [5] (setting [7]).
In the case of `O=C(O)c1ccc(N/N=C/C(Br)=C/c2ccccc2)cc1`, the GFP response vs DMSO is 98.4% (inactive) in test [1], 97% in test [1] (setting [6]), 96.7% in test [1] (setting [7]) and 97.5% (inactive) in test [3]. In addition, the GFP response relative to DMSO in test [2] is 131% (inactive); in test [2] (setting [8]) it was 130%; in test [2] (setting [9]), 130%. Moreover, the GFP response, % of DMSO in test [4] is 94.7% (inactive); in test [5], 90.7% (inactive); in test [5] (setting [6]), 92.7%; in test [5] (setting [7]), 85.1%.
With `CCCc1[nH]nc2c1C(c1cccc(OC)c1)C(C#N)=C(N)O2` (stereo not drawn), the GFP response vs DMSO in test [1] is 103% (inactive); in test [1] (setting [6]), 101%; in test [1] (setting [7]) it was 103%; in test [3], 105% (inactive). For the same compound, the GFP response relative to DMSO in test [2] was 98.2% (inactive); in test [2] (setting [8]) it was 95.9%; in test [2] (setting [9]) it was 97.3%. In addition, the GFP response, % of DMSO is 98.6% (inactive) in test [4], 102% (inactive) in test [5], 97.4% in test [5] (setting [6]) and 103% in test [5] (setting [7]).
Turning to `CN1CCSc2ccc(C(=O)Nc3cccc(F)c3)cc21`, the GFP response vs DMSO in test [1] is 95.2% (inactive); in test [1] (setting [6]), 91.8%; in test [1] (setting [7]), 96.7%; in test [3] it was 99.5% (inactive). Also, the GFP response relative to DMSO was 120% (inactive) in test [2], 115% in test [2] (setting [8]) and 121% in test [2] (setting [9]). The GFP response, % of DMSO is 97.8% (inactive) in test [4], 92.1% (inactive) in test [5], 89% in test [5] (setting [6]) and 91% in test [5] (setting [7]).
On to `CCOC(=O)N/C(N)=N/c1nc2ccccc2s1`, for which the GFP response vs DMSO in test [1] was 85.9% (inactive); in test [1] (setting [6]), 82.1%; in test [1] (setting [7]), 86.6%; in test [3], 102% (inactive). Also, the figures for the GFP response relative to DMSO in test [2], in test [2] (setting [8]) and in test [2] (setting [9]) were 120% (inactive), 113% and 126%, respectively. Besides, the GFP response, % of DMSO in test [4] is 95% (inactive); in test [5] it was 92.6% (inactive); in test [5] (setting [6]), 86.7%; in test [5] (setting [7]), 93.4%.
